Source: ChEMBL document CHEMBL1142567, “Inhibition of leukotriene biosynthesis by stilbenoids from Stemona species” (J Nat Prod, 2005)
Activity calls are given as the source filed them. No cut-off for these calls is given here.

Assays:
Type in all cases: functional
[1] = Ex vivo inhibition of leukotriene formation in calcium ionophore activated human neutrophilic granulocyte by ELISA
Outline: (§1)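 Human neutrophil granulocytes carrying 5-LOX activity, isolated by sedimentation rate and lysis tolerance. Cells activated with calcium ionophore, then incubated with test sample and arachidonic acid. Reaction stopped with formic acid and centrifuged. Supernatant diluted 50-fold; LTB4 measured by competitive EIA (18 h, 4 °C; Ellman's development; 412 nm). Samples tested at 50, 25, 10, 5 and 1 µM in duplicate. Inhibition given as percent of control; IC50 by probit-log analysis. Trypan blue viability check.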

[2] = (§2) Ex vivo inhibition of leukotriene formation in calcium ionophore activated human neutrophilic granulocyte at 50 uM by ELISA; outline: as §1
[3] = species on record: Homo sapiens; test: as §2; outline: as §1
[4] = Ex vivo inhibition of leukotriene formation in calcium ionophore activated human neutrophilic granulocyte at 25 uM by ELISA; outline: as §1

| IC50 [1] | Compound | inhibition at 50 µM [2] | Activity [3] | inhibition at 25 µM [4] |
| --- | --- | --- | --- | --- |
| > 50 µM | Oc1cc(O)cc(CCc2ccccc2)c1 [DIHYDROPINOSYLVIN] | 10% |  |  |
| 22.7 µM | Oc1cc(O)cc(/C=C/c2ccccc2)c1 [PINOSYLVIN] |  |  |  |
| > 50 µM | Oc1ccc(/C=C/c2cc(O)cc(O)c2)cc1 [RESVERATROL] | < 10% |  |  |
| 8.5 µM | COc1c(O)ccc2c1CCc1cc(O)c(C)c(OC)c1-2 [STEMANTHRENE A] |  |  |  |
|  | COc1cc2c(c(O)c1C)-c1ccc(O)c(OC)c1CC2 [STEMANTHRENE B] |  |  | 100% |
|  | COc1c(O)ccc2c1CCc1c(C)c(O)c(C)c(OC)c1-2 [STEMANTHRENE C] |  |  | 100% |
| 4.8 µM | COc1cc(O)c(C)c2c1-c1ccc(O)c(OC)c1CC2 [STEMANTHRENE D] |  |  |  |
| 23.3 µM | COc1cc(O)cc(-c2cc3c(O)cccc3o2)c1 [STEMOFURAN B] |  |  |  |
| > 50 µM | Cc1c(O)cc(-c2cc3ccccc3o2)cc1O [STEMOFURAN C] | 10% |  |  |
| 30.3 µM | COc1cc(O)c(C)c(-c2cc3c(O)cccc3o2)c1 [STEMOFURAN D] |  |  |  |
| 3.7 µM | COc1cc(-c2cc3c(O)c(C)ccc3o2)c(C)c(O)c1C [STEMOFURAN G] |  |  |  |
| 26.3 µM | COc1cc(-c2cc3c(O)cccc3o2)c(C)c(OC)c1C [STEMOFURAN J] |  |  |  |
| > 50 µM | COc1ccccc1CCc1cc(O)cc(O)c1 [STILBOSTEMIN A] | < 10% |  |  |
| > 50 µM | Cc1c(O)cc(CCc2ccccc2)cc1O [STILBOSTEMIN B] | 10% |  |  |
| > 50 µM | COc1ccccc1CCc1cc(O)c(C)c(O)c1 [STILBOSTEMIN D] | < 10% |  |  |
| > 50 µM | COc1cc(O)c(C)c(CCc2cccc(O)c2OC)c1 [STILBOSTEMIN F] | < 10% |  |  |
| 25.8 µM | COc1cc(CCc2cccc(O)c2OC)cc(O)c1C [STILBOSTEMIN G] |  |  |  |
| 10.4 µM | CC(c1cc2ccccc2s1)N(O)C(N)=O (centres undefined) [ZILEUTON] |  |  |  |

| Compound | IC50 [1] | inhibition at 50 µM [2] | Activity [3] | inhibition at 25 µM [4] |
| --- | --- | --- | --- | --- |
| CC[C@@H]1[C@H]2CCCCN3[C@H]2[C@@H](C[C@H]3[C@@H]2C[C@H](C)C(=O)O2)[C@H]2[C@@H]1OC(=O)[C@H]2C [NEOTUBEROSTEMONINE] | > 50 µM |  | inactive |  |
| CC[C@@H]1[C@H]2CCCCN3[C@H]2[C@H](C[C@H]3[C@@H]2C[C@H](C)C(=O)O2)[C@@H]2[C@H]1OC(=O)[C@H]2C [TUBEROSTEMONINE] | > 50 µM |  | inactive |  |
